Assay outcomes as filed in PubChem.
MT1-MMP act inh = blocks activation of human MT1-MMP. P50281. HT1080 RFP-PRO-GFP cells, GFP/RFP ratio fluorescence, overnight; percent of plate control window, DMSO zero. GFP/RFP ratio change, % at 20 µM. hit rate 0.061% among 360,000. AID 651647;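 active means GFP/RFP ratio change of at least 30% with cell ATP level not reduced by more than half and red fluorescence within 50% of control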
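Assay system: HT1080 RFP-PRO-GFP cells. Benchmarks: DMSO vehicle wells and RFP-L50D-GFP reporter cell wells. Times: overnight cell settling, then overnight compound exposure, 37 °C, 5% CO2. Compound: 20 µM single dose, 1% DMSO. Read-out basis: GFP/RFP fluorescence ratio.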
ABCB6 inh MLPCN = blocks the human ABCB6 transporter; Q9NP58; K562-ABCB6 porphyrin accumulation, flow cytometry, 1 h; active compounds read low; fluorescence ratio to DMSO, % at 10 µM; hit rate 0.19% among 360,000;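 active means fluorescence ratio to DMSO below 75%, the collection mean minus 3 SD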;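 further: signal is porphyrin accumulated inside mitochondria; 100% equals median channel fluorescence of DMSO control wells; lower ratio means ABCB6 inhibition with less porphyrin fluorescence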
VLA-4 inh = inhibition in a human VLA-4 binding assay. P13612. VLA-4 expressing cells, ligand binding flow cytometry. inhibition, % (about 7 µM as worked out from the volumes in the protocol). hit rate 0.2% among 330,000. AID 2557; in the data active means inhibition above about 50%
Granule exo inh = blocks lytic granule exocytosis; TALL-104 LAMP-1 surface exposure, flow cytometry; cells stimulated with thapsigargin and PMA; inhibition, % at 10 µM; hit rate 0.66% among 360,000;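 active means inhibition above about 55%, limit read from the data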
FGF22 binding = binders of recombinant human FGF22 by thermal shift; Q9HCT0; SYPRO orange fluorescence; percent of sucrose octasulfate shift, DMSO zero; activity (Tm shift, normalised), % at 9.99 µM; hit rate 1.5% among 340,000;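 active means mean Tm shift, scaled 0 neutral to 100 positive control, at about 1.3% or above, every replicate too, limit read from the data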
Target sequence (Q9HCT0 whole entry, looked up): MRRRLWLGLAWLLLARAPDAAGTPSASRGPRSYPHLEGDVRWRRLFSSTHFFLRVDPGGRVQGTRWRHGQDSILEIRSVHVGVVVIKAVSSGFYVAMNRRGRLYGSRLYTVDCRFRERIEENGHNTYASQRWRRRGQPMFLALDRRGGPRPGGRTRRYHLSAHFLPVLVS
DAGLB inh = diacylglycerol lipase beta (human) inhibition | Q8NCG7 | HEK293T DAGLB membrane lysate, EnzChek fluorogenic substrate | hit rate 0.059% among 340,000 | inhibition, % at 5.17 µM; in the data active means inhibition above about 34%;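 further: 0% = enzyme with vehicle and 100% = wells lacking enzyme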
Numbers without * were called inactive; / = no result shown. Rows were chosen to be rich in hits. Some 2% of all compounds tested hit in one or more screens of this group.

SMILES | MT1-MMP act inh | ABCB6 inh MLPCN | VLA-4 inh | Granule exo inh | FGF22 binding | DAGLB inh
CNC[C@H]1Oc2cc(C#CCC(C)C)ccc2S(=O)(=O)N([C@H](C)CO)C[C@@H]1C | / | / | / | / | 0 | /
C[C@@H]1CCCCO[C@H](CN(C)Cc2ccccc2)[C@@H](C)CN([C@@H](C)CO)C(=O)c2cc(NC(=O)Nc3ccc4c(c3)OCO4)ccc2O1 | / | / | / | / | -1 | /
Cc1sc(NC(=O)Cn2cnnn2)nc1-c1ccc(Cl)cc1 | 2 | 93 | 4 | -1 | 43* | -2
O=C(Oc1cc(Cl)ccc1Cl)C1=CC=CN2CCS(=O)(=O)N=C12 | 5 | 100 | 4 | 0 | 16* | 0
O=C(Nc1ccc(O)cc1C(=O)O)c1ccc(NC(=O)c2ccco2)cc1 | 1 | 90 | -10 | 2 | 2.1* | 0
COc1cc(Cl)c(CNC[C@H]2O[C@@H](n3cnc(C(N)=O)n3)[C@H](O)[C@@H]2O)c(Cl)c1O | 2 | 98 | / | -13 | 43* | -1
O=C(CN1CC(=O)Nc2ccccc21)NCCc1ccc(Cl)cc1Cl | 4 | 102 | -14 | -1 | 44* | 2
O=[N+]([O-])c1cc(Cl)ccc1N1CCCC1 | -5 | 102 | 5 | 1 | 44* | 4
CN1/C(=C\C=C2/SC(=S)N(CC(=O)O)C2=O)C(C)(C)c2ccccc21 | -18 | 689 | -195 | -10 | 0 | -88
COc1ccc(CN(C)CC2CCCN(CCc3ccccc3C)C2)cc1O (centres undefined) | 6 | 100 | -1 | 53 | 0 | 0
Cc1sc2ncnc(N3CCN(S(=O)(=O)c4ccc(C(C)(C)C)cc4)CC3)c2c1C | -1 | 84 | 28 | -1 | 0 | -6
COc1ccc(NC(=O)Cc2ccc(Cl)c(Cl)c2)cn1 | 0 | 97 | 8 | 0 | 0 | 3
COc1ccccc1-c1cn(CC[C@@H]2CC[C@@H](NS(=O)(=O)c3ccccc3C)[C@H](CO)O2)nn1 | / | / | / | / | 0 | /
COCC(=O)N1[C@H](CO)[C@@H]2c3ccccc3N(C(=O)Nc3ccccc3F)C[C@@H]21 | / | / | / | / | -1 | /
CN1c2ccccc2Oc2nnc(N3CCN(Cc4ccccc4)CC3)cc21 | 3 | 93 | 5 | 4 | 43* | 2
CC(=O)Nc1ccc(C(=O)NNC(=O)c2cccs2)cc1 | -2 | 103 | 28 | -2 | 44* | 2
C[C@H]1CN([C@@H](C)CO)C(=O)c2cc(N(C)C)ccc2O[C@@H]1CN(C)C(=O)NC1CCCCC1 | / | / | / | / | 0 | /
O=C(O)CCN=Cc1c(O)c2ccccc2oc1=O | -2 | 104 | -3 | 7 | 43* | -4
COc1ccc(COCC(O)CN2CCC(C(N)=O)CC2)cc1OC (centres undefined) | -2 | 106 | 6 | 0 | 44* | -1
NC(=S)NNc1ccc(Cl)c(Cl)c1 | 2 | 94 | -7 | 68* | 0 | 0
CC1(C)CC(=O)C(CC(=O)Nc2cc(C(F)(F)F)ccc2Cl)C(=O)C1 | 8 | 164 | -1 | -2 | 44* | 0
COc1cccc(-c2ccc3c(c2)[C@@H]2[C@@H](CCN2S(=O)(=O)c2ccccc2F)[C@@H](CO)N3C)c1 | / | / | / | / | 0 | /
C[C@@H]1CCCCO[C@@H](CN(C)CC2CCCCC2)[C@@H](C)CN([C@@H](C)CO)C(=O)c2cc(NS(=O)(=O)c3ccc(F)cc3)ccc2O1 | / | / | / | / | 0 | /
CC(C)(C)N1NC(=O)Nc2ccccc2C1=O | 1 | 141 | -3 | 2 | / | -1
O=C(C[C@@H]1CC[C@H]2[C@@H](COC[C@H](O)CN2CC2CC2)O1)NCc1ccc(Cl)cc1 | / | / | / | / | 0 | /
SMILES | MT1-MMP act inh | ABCB6 inh MLPCN | VLA-4 inh | Granule exo inh | FGF22 binding | DAGLB inh
COC(=O)C1=C(C)N(Cc2ccco2)C(=O)/C1=C\c1ccc([N+](=O)[O-])cc1 | 2 | 124 | -2 | 92* | 0 | 8
O=C(C[C@H]1CC[C@@H]2[C@H](COC[C@@H](O)CN2C(=O)Nc2ccc(Cl)cc2)O1)NCCc1ccncc1 | / | / | / | / | 0 | /
COc1ccc(S(=O)(=O)N(C)C[C@@H]2Oc3ccc(NC(=O)CCCCCC(=O)Nc4ccccc4N)cc3CC(=O)N([C@H](C)CO)C[C@H]2C)cc1 | / | / | / | / | 0 | /
COc1cccc(/C=N/NC(=O)CCn2nnc3ccccc32)c1 | 0 | 95 | 2 | 0 | 44* | -1
Cc1noc(C)c1NC(=O)N[C@H]1CC[C@H](CCNC(=O)C2CC2)O[C@H]1CO | / | / | / | / | 0 | /
OCCN1CCN(c2nc(NCc3ccco3)c3ccccc3n2)CC1 | -5 | 101 | 16 | 2 | / | 1
COc1ccc(CN2CCC(Cc3ccccc3)CC2)cc1OC | -1 | 97 | 11 | 28 | 0 | -2
Cc1ccc2[nH]c(C(=O)NN=C3CCCCC3)c(-c3ccccc3)c2c1 | -6 | 102 | 2 | 21 | 43* | -13
CO[C@@H]1CN(C)C(=O)c2ccc(NC(=O)C3CCOCC3)cc2OC[C@H](C)N(Cc2cccnc2)C[C@@H]1C | / | / | / | / | 0 | /
O=[N+]([O-])c1cc2ccccc2c(O)c1O | 3 | 96 | / | 3 | 0 | 14
COC(=O)[C@@H]1[C@@H](CO)[C@@H]2Cn3c(ccc(-c4ccncc4)c3=O)[C@@H]2N1CC1CCCCC1 | / | / | / | / | 0 | /
CCCn1nc(C(=O)N2CCN(c3ccccn3)CC2)c2ccccc2c1=O | 2 | 100 | -4 | 11 | 44* | -2
CC(C)NC(=O)N(C)C[C@H]1Oc2ccc(NC(=O)CCC(F)(F)F)cc2CC(=O)N([C@H](C)CO)C[C@@H]1C | / | / | / | / | 0 | /
Cc1nc(COC(=O)c2cc(O)c3ccccc3c2O)cs1 | -4 | 99 | / | 64* | 0 | 4
COc1ccc(-c2ccc(C(=O)O)c(=O)[nH]2)cc1 | -4 | 109 | -8 | -2 | 44* | 2
Cc1ccc(NC(=O)Cn2c(=O)oc3ccccc32)cc1 | 3 | 103 | 8 | -1 | 0 | 0
Oc1cccc(Nc2nc(-c3ccccc3Cl)nc3ccccc23)c1 | 1 | 86 | -2 | 7 | 1.6* | -1
CC(C)NC(=O)Nc1ccc2c(c1)C(=O)N([C@H](C)CO)C[C@@H](C)[C@H](CN(C)C(=O)Nc1ccc3c(c1)OCO3)OCCCC[C@@H](C)O2 | / | / | / | / | 0 | /
CCOC(=O)C1=C(C)Nc2ccccc2N=C1NC(=O)/C=C/c1ccc(OC)cc1OC | -1 | 109 | -1 | 1 | 44* | 1
Cc1ccc(NC(=O)Cn2ccsc2=N)c([N+](=O)[O-])c1 | 3 | 103 | -2 | 0 | 43 | 0
O=C1N=c2ccccc2=C1c1sc(=S)n(NC(=O)c2ccccc2)c1O | -1 | 101 | 12 | -4 | 0 | 3
COc1ccc(C(=O)c2c3ccccc3[n+]([O-])n2CCCN)cc1 | 3 | 92 | -8 | -4 | 0 | -2
